Reference: ChEMBL document CHEMBL1145047, “Design, synthesis, and evaluation of substituted phenylpropanoic acid derivatives as human peroxisome proliferator activated receptor activators. Discovery of potent and human peroxisome proliferator activated receptor alpha subtype-selective activators” (J Med Chem, 2003)
Active and inactive are the calls of the source. No cut-off for these calls is given here.

Tests used:
[1] = target: T1, Peroxisome proliferator-activated receptor delta (Homo sapiens, UniProt Q03181); assay: (§1) Agonist activity on Gal4 chimeric human Peroxisome proliferator activated receptor delta expressed in CHO-K1 cells; type: functional, cell-based
T1 sequence (Q03181 whole entry): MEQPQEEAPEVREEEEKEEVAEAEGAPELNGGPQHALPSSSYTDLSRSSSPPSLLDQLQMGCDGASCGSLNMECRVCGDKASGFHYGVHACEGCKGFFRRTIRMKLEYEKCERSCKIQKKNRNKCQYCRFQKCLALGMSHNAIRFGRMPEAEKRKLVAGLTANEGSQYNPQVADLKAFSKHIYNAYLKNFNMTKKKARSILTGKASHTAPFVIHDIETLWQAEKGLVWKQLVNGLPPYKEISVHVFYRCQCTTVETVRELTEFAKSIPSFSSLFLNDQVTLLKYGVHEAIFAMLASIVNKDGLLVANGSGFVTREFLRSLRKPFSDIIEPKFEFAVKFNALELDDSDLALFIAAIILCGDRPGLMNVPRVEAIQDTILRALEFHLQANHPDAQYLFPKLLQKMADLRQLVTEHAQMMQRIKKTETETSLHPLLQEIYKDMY

[2] = target: T2, Peroxisome proliferator-activated receptor alpha (Homo sapiens, UniProt Q07869); type: functional, cell-based
T2 sequence (Q07869 whole entry): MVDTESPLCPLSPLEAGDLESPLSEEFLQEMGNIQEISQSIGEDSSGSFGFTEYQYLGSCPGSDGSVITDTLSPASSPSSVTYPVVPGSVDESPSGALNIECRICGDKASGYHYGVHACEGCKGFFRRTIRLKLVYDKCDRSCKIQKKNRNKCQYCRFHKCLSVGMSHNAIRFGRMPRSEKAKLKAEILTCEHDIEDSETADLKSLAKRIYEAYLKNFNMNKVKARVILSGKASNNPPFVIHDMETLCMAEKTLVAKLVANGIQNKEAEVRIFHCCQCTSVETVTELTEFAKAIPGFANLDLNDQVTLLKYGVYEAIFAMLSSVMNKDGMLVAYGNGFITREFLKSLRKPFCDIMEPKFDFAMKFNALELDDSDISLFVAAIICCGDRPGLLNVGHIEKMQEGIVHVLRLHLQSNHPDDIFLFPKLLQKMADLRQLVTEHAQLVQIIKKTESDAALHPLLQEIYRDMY

[3] = target: T3, Peroxisome proliferator-activated receptor gamma (Homo sapiens, UniProt P37231)
T3 sequence (P37231 whole entry): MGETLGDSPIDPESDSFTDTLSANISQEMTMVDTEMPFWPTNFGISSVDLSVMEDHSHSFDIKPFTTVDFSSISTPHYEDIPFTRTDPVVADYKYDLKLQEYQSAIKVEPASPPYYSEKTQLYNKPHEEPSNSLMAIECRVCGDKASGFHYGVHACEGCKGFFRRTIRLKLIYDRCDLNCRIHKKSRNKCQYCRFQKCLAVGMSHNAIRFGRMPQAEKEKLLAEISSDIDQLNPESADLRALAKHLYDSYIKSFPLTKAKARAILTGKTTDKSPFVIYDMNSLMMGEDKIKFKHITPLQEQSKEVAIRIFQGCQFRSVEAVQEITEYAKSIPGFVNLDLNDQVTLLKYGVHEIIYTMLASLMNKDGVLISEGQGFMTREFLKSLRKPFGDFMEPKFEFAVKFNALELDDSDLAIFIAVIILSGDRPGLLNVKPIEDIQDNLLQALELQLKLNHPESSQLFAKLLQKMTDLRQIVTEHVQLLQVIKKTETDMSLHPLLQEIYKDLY

[4] = target: T4, Peroxisome proliferator-activated receptor gamma (Homo sapiens) (UniProt P37231); assay: In vitro effective concentration for agonist activity on human Peroxisome proliferator activated receptor gamma-Gal4 chimeric receptor in transfected CHO-K1 cells at 10 uM; type: functional, cell-based
T4 sequence (whole entry): T3 sequence (P37231 whole entry)

[5] = target: T5, Peroxisome proliferator-activated receptor delta (Homo sapiens) (UniProt Q03181); assay: as §1; type: functional, cell-based
T5 sequence (whole entry): T1 sequence (Q03181 whole entry)
Summary of the method: (§2)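 GAL4–human PPAR LBD chimera, reporter assay in CHO-K1 cells. Cells seeded at 5 × 10⁴/well in Ham's F12 with 10% FCS for 24 h at 37 °C. Cotransfected for 2 h (lipofectamine) per well with 40 ng GAL4/PPAR LBD, 400 ng pFR-Luc and 5 ng pRL-TK. Compounds applied for 20 h at 37 °C, then luciferase read from cell lysates. EC50 is 50% of maximal reporter activity, from curve fit, n = 3.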

[6] = target: T6, Peroxisome proliferator-activated receptor alpha (Homo sapiens) (UniProt Q07869); assay: Agonist activity on Gal4 chimeric human Peroxisome proliferator activated receptor alpha expressed in CHO-K1 cells; type: functional, cell-based; summary of the method: as §2
T6 sequence (whole entry): T2 sequence (Q07869 whole entry)

[7] = target: T5, Peroxisome proliferator-activated receptor delta (Homo sapiens); assay: In vitro effective concentration for agonist activity on human Peroxisome proliferator activated receptor delta-GAL4 chimeric receptor in transfected CHO-K1 cells at 10 uM; inactive; type: functional, cell-based
Rattus norvegicus [8] = assay: In vivo percent reduction on FFA of the rat at 30 mg/kg after 5 days; type: functional
Summary of the method: (§3)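 Male Sprague-Dawley rats, 11 weeks old, fed standard chow and water ad libitum. Drug or vehicle suspended in 0.5% w/v arabic gum and given orally once daily at 0.3, 3 or 30 mg/kg; duration is 4 days in the methods and 5 days in the table. Plasma taken in the fed state. TG, FFA and total cholesterol measured enzymatically. HDL obtained by precipitation; LDL+VLDL = total minus HDL cholesterol. Values are mean percent reduction, N = 5 or 6.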

Rattus norvegicus [9] = assay: In vivo percent reduction on LDL+VLDL of the rat at 30 mg/kg after 5 days; type: functional; summary of the method: as §3
Rattus norvegicus [10] = assay: In vivo percent reduction on TG of the rat at 30 mg/kg after 5 days; type: functional; summary of the method: as §3
Rattus norvegicus [11] = assay: In vivo percent reduction on total cholesterol of the rat at 30 mg/kg after 5 days; type: functional; summary of the method: as §3
[12] = target: T5, Peroxisome proliferator-activated receptor delta (Homo sapiens); assay: In vitro In vitro effective concentration for agonist activity on human Peroxisome proliferator activated receptor delta-GAL4 chimeric receptor in transfected CHO-K1 cells at 10 uM; inactive; type: functional, cell-based
[13] = target: T5, Peroxisome proliferator-activated receptor delta (Homo sapiens); assay: In vitro effective concentration for agonist activity on human Peroxisome proliferator activated receptor delta-GAL4 chimeric receptor in transfected CHO-K1 cells at 10 uM; inactive
[14] = target: T5, Peroxisome proliferator-activated receptor delta (Homo sapiens); assay: In vitro effective concentration for agonist activity on human Peroxisome proliferator activated receptor delta-GAL4 chimeric receptor in transfected CHO-K1 cells; inactive; type: functional, cell-based; summary of the method: as §2

Compound	EC50 [2] [µM]	IA [4]	IA [5]	also measured
CCC(Cc1ccc(OC)c(C(=O)NCc2ccc(Oc3ccccc3)cc2)c1)C(=O)O (centres undefined)	0.09	–	–	EC50 [1]: 3 µM; EC50 [3]: 2.4 µM
CCCC(Cc1ccc(OC)c(C(=O)NCc2ccc(C(F)(F)F)cc2)c1)C(=O)O (centres undefined)	–	inactive	–	–
CCSC(Cc1ccc(OC)c(C(=O)NCc2ccc(C(F)(F)F)cc2)c1)C(=O)O (centres undefined)	1.6	–	–	EC50 [1]: 3 µM; EC50 [3]: 2.8 µM
CCC(Cc1ccc(OC)c(C(=O)NCc2ccccc2OC)c1)C(=O)O (centres undefined)	9.4	inactive	inactive	–
CCC(Cc1ccc(OC)c(C(=O)N(C)Cc2ccc(C(F)(F)F)cc2)c1)C(=O)O (centres undefined)	–	inactive	inactive	IA [6]: inactive
COc1ccc(CC(C)C(=O)O)cc1C(=O)NCc1ccc(C(F)(F)F)cc1 (centres undefined)	–	inactive	–	–
COc1ccc(CC(C)(C)C(=O)O)cc1C(=O)NCc1ccc(C(F)(F)F)cc1	–	inactive	inactive	–
COc1ccc(CCC(=O)O)cc1C(=O)NCc1ccc(C(F)(F)F)cc1	–	inactive	inactive	–
CCC(Cc1ccc(OC)c(C(=O)NCc2ccccc2)c1)C(=O)O (centres undefined)	2.3	–	–	IA [7]: inactive; EC50 [3]: 10 µM
COc1ccc(C(=O)O)cc1C(=O)NCc1ccc(C(F)(F)F)cc1	–	inactive	inactive	IA [6]: inactive
CCC(Cc1ccc(OC)c(C(=O)NCc2cccc(C(F)(F)F)c2)c1)C(=O)O (centres undefined)	1.8	inactive	–	IA [7]: inactive
CC(C)(Oc1ccc(CCNC(=O)c2ccc(Cl)cc2)cc1)C(=O)O [BEZAFIBRATE]	–	–	–	EC50 [1]: > 143 µM; Reduction (Rattus norvegicus [8]): 46%; Reduction (Rattus norvegicus [9]): 22%; Reduction (Rattus norvegicus [10]): 41%; Reduction (Rattus norvegicus [11]): 27%
CCC(Cc1ccc(OC)c(C(=O)NCc2ccc(-c3ccccc3)cc2)c1)C(=O)O (centres undefined)	–	–	inactive	EC50 [3]: 4 µM
COc1ccc(CC(=O)O)cc1C(=O)NCc1ccc(C(F)(F)F)cc1	–	inactive	–	IA [12]: inactive; IA [6]: inactive
CCC(Cc1ccc(OC)c(C(=O)CCc2ccc(C(F)(F)F)cc2)c1)C(=O)O (centres undefined)	–	–	–	IA [7]: inactive
CCC(Cc1ccc(OC)c(C(=O)NCc2cccc(OC)c2)c1)C(=O)O (centres undefined)	3.1	–	inactive	–
COc1ccc(CC(Sc2ccccc2)C(=O)O)cc1C(=O)NCc1ccc(C(F)(F)F)cc1 (centres undefined)	–	inactive	inactive	IA [6]: inactive
CCC(Cc1ccc(OC)c(CC(=O)Nc2ccc(C(F)(F)F)cc2)c1)C(=O)O (centres undefined)	–	inactive	inactive	–
CCC(Cc1ccc(OC)c(C(=O)NCc2ccccc2Oc2ccccc2)c1)C(=O)O (centres undefined)	–	inactive	inactive	IA [6]: inactive
COc1ccc(CC2SC(=O)NC2=O)cc1C(=O)NCc1ccc(C(F)(F)F)cc1 (centres undefined)	–	–	–	IA [13]: inactive
CCC(Cc1ccc(OC)c(C(=O)NCc2ccc(OCc3ccccc3)cc2)c1)C(=O)O (centres undefined)	1.5	inactive	inactive	–
COc1ccc(CC(C(=O)O)c2ccccc2)cc1C(=O)NCc1ccc(C(F)(F)F)cc1 (centres undefined)	–	inactive	inactive	IA [6]: inactive

Compound	EC50 [2] [µM]	IA [4]	IA [5]	also measured
COc1ccc(CC(C(=O)O)C(C)C)cc1C(=O)NCc1ccc(C(F)(F)F)cc1 (centres undefined)	–	inactive	inactive	–
CCC(Cc1ccc(OC)c(C(=O)Nc2ccc(C(F)(F)F)cc2)c1)C(=O)O (centres undefined)	–	inactive	inactive	–
CCC(Cc1ccc(OC)c(C(=O)NCc2ccc(OCCc3ccccc3)cc2)c1)C(=O)O (centres undefined)	2.7	–	inactive	EC50 [3]: 3 µM
CCC(Cc1ccc(OC)c(C(=O)NCc2ccc(OC(F)(F)F)cc2)c1)C(=O)O (centres undefined)	0.043	inactive	–	EC50 [1]: 0.9 µM
CCC(Cc1ccc(OC)c(NC(=O)Nc2ccc(C(F)(F)F)cc2)c1)C(=O)O (centres undefined)	–	inactive	inactive	IA [6]: inactive
COc1ccc(CC(OC)C(=O)O)cc1C(=O)NCc1ccc(C(F)(F)F)cc1 (centres undefined)	–	inactive	inactive	–
CCC(Cc1ccc(OC)c(CNC(=O)c2ccc(C(F)(F)F)cc2)c1)C(=O)O (centres undefined)	–	–	–	EC50 [3]: > 10 µM
CCC(Cc1ccc(OC)c(C(=O)NCc2cccc(Oc3ccccc3)c2)c1)C(=O)O (centres undefined)	0.4	–	inactive	EC50 [3]: 6.2 µM
CCCCC(Cc1ccc(OC)c(C(=O)NCc2ccc(C(F)(F)F)cc2)c1)C(=O)O (centres undefined)	–	–	–	IA [14]: inactive
COc1ccc(CC(SCc2ccccc2)C(=O)O)cc1C(=O)NCc1ccc(C(F)(F)F)cc1 (centres undefined)	–	inactive	inactive	IA [6]: inactive
CCC(Cc1ccc(OC)c(CCCc2ccc(C(F)(F)F)cc2)c1)C(=O)O (centres undefined)	–	inactive	–	–
CCC(CC)(Cc1ccc(OC)c(C(=O)NCc2ccc(C(F)(F)F)cc2)c1)C(=O)O	–	inactive	inactive	–
CCC(Cc1ccc(OC)c(C(=O)NCc2ccc(Cl)cc2)c1)C(=O)O (centres undefined)	3	inactive	–	IA [14]: inactive
CCC(Cc1ccc(OC)c(CNCc2ccc(C(F)(F)F)cc2)c1)C(=O)O (centres undefined)	–	inactive	–	–
COc1ccc(CC(Oc2ccccc2)C(=O)O)cc1C(=O)NCc1ccc(C(F)(F)F)cc1 (centres undefined)	–	inactive	inactive	IA [6]: inactive
CCC(Cc1ccc(OC)c(OCCc2ccc(C(F)(F)F)cc2)c1)C(=O)O (centres undefined)	–	inactive	–	–
CCC(Cc1ccc(OC)c(NC(=O)Cc2ccc(C(F)(F)F)cc2)c1)C(=O)O (centres undefined)	–	inactive	inactive	–
CCC(Cc1ccc(OC)c(C(=O)NCCc2ccc(C(F)(F)F)cc2)c1)C(=O)O (centres undefined)	–	inactive	–	–
CCC(Cc1ccc(OC)c(C(=O)NCc2ccc(CCc3ccccc3)cc2)c1)C(=O)O (centres undefined)	5.6	–	inactive	EC50 [3]: 5.4 µM
CCC(Cc1ccc(OC)c(C(=O)NCc2ccc(OC)cc2)c1)C(=O)O (centres undefined)	1.2	inactive	–	EC50 [1]: 6.6 µM
COc1ccc(CCCC(=O)O)cc1C(=O)NCc1ccc(C(F)(F)F)cc1	–	–	inactive	–
